# Screening data from PubChem.
# APP 5'UTR act – activates APP 5'UTR luciferase reporter. 190,000 compounds, 1% hits. SH-SY5Y APP 5'UTR luciferase reporter, luminescence; zero percent = DMSO vehicle wells. AID 1276. activation, % at 2 µM;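 active means activation above a set limit, based on mean plus 3 SD of controls, cut at about 140% in these data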
# STAT1 blocker – STAT1 signaling inhibition; 200,000 compounds, 0.35% hits; NIH 3T3 STAT1-luciferase reporter, IFN-gamma, luminescence; AID 920; inhibition, % at 5.5 µM;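 active means inhibition above a set limit, the mean inhibition across all tested compounds plus 3 SD, cut at about 34% in these data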;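 further: 0% = IFN-gamma with DMSO and 100% = IFN-gamma with 300 µM nifuroxazide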
# STAT1 act-1 – activators of IFN-gamma induced STAT1 signaling; NIH 3T3 STAT1-luciferase reporter, luminescence; 100% = IFN-gamma alone, no compound; activation (% of control), % at 5.5 µM; 200,000 compounds, 2.6% hits; AID 932;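 active means activation above the screen-wide mean activation plus 3 SD, cut at about 130% in these data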;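 further: raw ratio to IFN-gamma control signal so 100% means no change and 0% no light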
# STAT3 inh – inhibitors of IL-6 induced STAT3 signaling. U3A cells, IL-6 STAT3-luciferase reporter, luminescence; host cell line lacks STAT1. inhibition, % at 5.5 µM. 190,000 compounds, 0.89% hits. AID 862;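 active means inhibition above the mean inhibition across all screened compounds plus 3 SD, cut at about 44% in these data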;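 further: 0% = DMSO only wells and 100% = 100 µM nifuroxazide control wells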
# NF-kB expr up – NF-kB expression increase, human neuronal cells; NF-kB reporter expression; active compounds read high; fold change at 12.5 µM; 190,000 compounds, 1.6% hits; in the data active means fold change above about 3.3
# STAT3 act-1 – activators of IL-6 induced STAT3 signaling. U3A cells, IL-6 STAT3-luciferase reporter, luminescence; 100% = signal with IL-6 EC80 alone. activation (% of control), % at 5.6 µM. 190,000 compounds, 0.91% hits;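 active means activation above the screen-wide mean of compound activation plus 3 SD, cut at about 130% in these data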;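 further: 0% = background luminescence of wells with medium and substrate only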
#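 Material: human U3A cells carrying STAT3-luciferase construct. Measured by: reporter luminescence signal. Timing: compound 1 h, then IL-6 6 h at 37 °C.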
# STAT3 act-2 – STAT3 activation, confirmation assay; shares compounds with STAT3 act-1; U3A STAT3-luciferase reporter, IL-6 potentiation, luminescence; U3A cells lack STAT1; 100 means same as IL-6 alone; potentiation (% of control), % at 5.7 µM; 1,200 compounds, 64% hits;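 active means percent activation of the STAT3 luciferase reporter above a set limit taken from the earlier primary screen, cut at about 130% in these data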;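 further: 0% = background signal of medium plus substrate and 100% = median of IL-6 with DMSO wells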
# NFkB act 2 – activates NF-kappaB, counter-screen to STAT3 activators; shares compounds with STAT3 act-1; human cells, NF-kappaB reporter activation; activation (% of control), % at 5.7 µM; 1,200 compounds, 11% hits; AID 1309; in the data active means activation above about 120%;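 further: reporter induced by TNF-alpha stimulation; 100% = median of stimulated DMSO wells and 0% = no signal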
# STAT1 act-2 – STAT1 activation in STAT3 activator counter-screen; shares compounds with STAT3 act-1; NIH 3T3 STAT1-luciferase reporter, IFN-gamma, luminescence; activation (% of control), % at 5.7 µM; 1,200 compounds, 13% hits;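 active means activation above the solvent-only control well mean plus 3 SD, set per screening run, cut at about 120% in these data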;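 further: 100% = IFN-gamma with DMSO median signal so 100% means no change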
# Starred values were filed as active, the others as inactive; x = no result given. An excerpt weighted towards active compounds, which were near 4.9% of everything screened.
SMILES,APP 5'UTR act,STAT1 blocker,STAT1 act-1,STAT3 inh,NF-kB expr up,STAT3 act-1,STAT3 act-2,NFkB act 2,STAT1 act-2
CCOC(=O)c1[nH]c2ccccc2c1NC(=O)CC,-5,9,92,-110,1.1,194*,148*,108,96
CSCC[C@H](NC(=O)OC(C)(C)C)c1nnc(SCc2cccc(F)c2)o1,6,-6,105,-42,0.86,142*,100,112,109
c1cc(-c2nnc(-c3ccncc3)o2)ccn1,17,-3,103,8,1.2,96,x,x,x
Cc1ccc(OC(=O)c2oc3ccc(F)cc3c2C)c(C)c1,1,6,95,-67,2.8,159*,137*,110,94
COC(=O)c1cccc(C(=O)Nc2cnc3ccccc3c2)n1,0,-11,110,-93,0.87,183*,162*,112,122*
Cc1c(-n2c(SCC(=O)C(C)(C)C)nc3ccccc3c2=O)c(=O)n(-c2ccccc2)n1C,-4,3,97,8,1.2,95,x,x,x
CCOC(=O)CC(C#N)c1cn(C)c2ccccc12 (stereo not drawn),-18,9,92,-49,1.1,145*,130,104,95
O=S(=O)(c1ccc(Br)cc1)N1CCN(c2cc(-c3ccccc3)nc3ncnn23)CC1,-13,-1,102,-46,0.8,146*,108,99,96
O=C(NN=C1CCCCCCC1)c1ccc2ccccc2n1,16,-12,110,-63,1.3,154*,140*,107,119
Cc1ccc(S(=O)(=O)N(CC(O)CN2C(=O)NC(C)(C)C2=O)c2ccccc2)cc1 (stereo not drawn),11,2,98,-105,1.1,187*,96,109,101
CCOC(=O)c1[nH]c2ccccc2c1NC(=O)COC,2,18,84,-70,0.87,168*,165*,101,93
O=C(NCC1CCCO1)c1cccc(S(=O)(=O)NCc2ccccc2)c1 (stereo not drawn),-19,9,90,-7,1.1,107,x,x,x
Cn1c(SCc2ccccc2)nnc1-c1cccs1,45,-19,117,10,2.1,99,x,x,x
C=CCN1C2CCCC1CC(NC(=O)Nc1cc(C)cc(C)c1)C2 (stereo not drawn),13,5,94,10,0.9,96,x,x,x
Fc1cccc(-c2nnn3c2nc(Cl)c2ccccc23)c1,20,-11,107,-72,0.76,165*,183*,116,106
O=C(Nc1ccccc1C(=O)O)/C(=C/c1ccc([N+](=O)[O-])cc1)NC(=O)c1ccc(Br)o1,-10,-7,105,9,1.1,99,x,x,x
COC(=O)C1=C(NC(=O)c2ccc(Br)cc2)CCS1,-8,-6,105,-34,0.95,146*,133*,108,108
CCC(=O)N=c1sc2cc(F)cc(F)c2n1C,2,-5,105,-44,x,140*,125,108,139*
CCOc1ccccc1C(=O)Nc1cnn(Cc2ccc(F)cc2)c1,-6,0,100,9,0.94,91,x,x,x
C/[N+]([O-])=C\C1C(=O)CC(C)(C)CC1=O,12,-2,100,-5,1.1,110,x,x,x
Cc1ccc(C2=CC(c3cccs3)n3nnnc3N2)cc1 (stereo not drawn),17,0,95,-39,1.9,147*,127,109,101
CN(c1ccccc1)c1cc(=O)[nH]c(=O)[nH]1,-7,-4,104,2,0.93,101,x,x,x
